Broadly, the IC50 is the concentration needed to halve the response being measured. For orientation: CC50 means the concentration giving 50% cytotoxicity. A word on the inhibition: it is the change of the read-out against control, counted positive when it falls.

The source made the active and inactive calls. No cut-off for these calls is given here.

This note sets out measurements from ChEMBL document CHEMBL4765368, “Structure guided design and synthesis of furyl thiazolidinedione derivatives as inhibitors of GLUT 1 and GLUT 4, and evaluation of their anti-leukemic potential” (Eur J Med Chem, 2020).

Series [1] addresses Histone deacetylase 4 (Homo sapiens) (UniProt P56524). Put plainly: Inhibition of recombinant human N-terminal GST-tagged HDAC4 (627 to end residues) expressed in baculovirus infected Sf9 insect cells assessed as residual activity at 50 uM using Boc-Lys(trifluoroacetyl)-AMC as substrate preincubated for 60 mins followed by substrate addition and measured after 60 mins by fluorescence assay relative to control. The note with it: time 120.0 min.

Series [2] deals with T1, Solute carrier family 2, facilitated glucose transporter member 4 (Homo sapiens, UniProt P14672).
T1 sequence (P14672 whole entry): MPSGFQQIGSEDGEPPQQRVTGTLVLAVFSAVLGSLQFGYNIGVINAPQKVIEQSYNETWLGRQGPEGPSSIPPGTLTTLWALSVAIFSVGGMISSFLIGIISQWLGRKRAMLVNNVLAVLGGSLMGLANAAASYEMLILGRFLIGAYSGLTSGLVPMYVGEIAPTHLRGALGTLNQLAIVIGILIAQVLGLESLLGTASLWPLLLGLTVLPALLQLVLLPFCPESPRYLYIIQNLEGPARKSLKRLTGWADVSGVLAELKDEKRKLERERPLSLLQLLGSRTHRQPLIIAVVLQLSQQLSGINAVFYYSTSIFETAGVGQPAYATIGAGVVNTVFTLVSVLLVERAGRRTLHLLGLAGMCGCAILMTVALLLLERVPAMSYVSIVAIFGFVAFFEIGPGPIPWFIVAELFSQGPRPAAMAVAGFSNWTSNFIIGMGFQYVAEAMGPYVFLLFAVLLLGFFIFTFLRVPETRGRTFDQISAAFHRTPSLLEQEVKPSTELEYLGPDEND
Briefly: Inhibition of transport activity of human GLUT4 expressed in hexose transporter deficient W4000fgy1 erg4 yeast cells assessed as reduction in transporter-mediated [14C]-hexose uptake into cells measured after 10 mins by scintillation counting method. In kind it is cell-based. An outline of the steps:
(§1)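 GLUT1 (VW4000fgy1) or GLUT4 (VW4000fgy1erg4) hxt0 yeast were grown on maltose and then glucose and resuspended in PBS pH 7.4 at OD600 ~10. Compound was used at 0.1–100 μM, final 1% DMSO. Uptake of 5 mM 14C-glucose over 10 min was stopped with ice-cold quench buffer, filtered and counted by scintillation. IC50 was taken from dose-response curves of three independent measurements.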

In series [3] the test system is HS27. Put plainly: Cytotoxicity against human HS27 cells assessed as reduction in cell viability measured after 48 hrs by Hoechst 33342/propidium iodide staining based imaging analysis. The following applies: hs27, 48 h. The method in brief: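 Cells were seeded at 10,000 per well (HS-27 at 3,000) in 10% FBS RPMI (leukemic lines) or DMEM (MDA-MB-231, HS-27). Compound in DMSO (1% v/v final) at 0.5–100 µM for 48 h. Hoechst 33342 and PI were added 2 h before automated imaging; dead cells were co-stained. Quadruplicates. CC50 was taken by linear interpolation between the two concentrations nearest 50% death.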

The subject of series [4] is HS27. Briefly: Cytotoxicity against human HS27 cells assessed as cell death at 100 uM measured after 48 hrs by Hoechst 33342/propidium iodide staining based imaging analysis relative to control. The note with it: hs27, 48 h. An outline of the steps: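 HS-27 fibroblasts in DMEM with 10% FBS and penicillin/streptomycin at 37 °C, 5% CO2, seeded at 3,000 cells/well. Treated 48 h with DMSO-dissolved compound (0.5–100 µM range) in quadruplicate. Hoechst 33342 and PI were added 2 h before imaging, and Hoechst/PI-colocalised nuclei were scored as dead. Controls were DMSO vehicle, H2O2 and untreated cells.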

The target in series [5] is T2, Solute carrier family 2, facilitated glucose transporter member 1 (Homo sapiens) (UniProt P11166).
T2 sequence (whole entry): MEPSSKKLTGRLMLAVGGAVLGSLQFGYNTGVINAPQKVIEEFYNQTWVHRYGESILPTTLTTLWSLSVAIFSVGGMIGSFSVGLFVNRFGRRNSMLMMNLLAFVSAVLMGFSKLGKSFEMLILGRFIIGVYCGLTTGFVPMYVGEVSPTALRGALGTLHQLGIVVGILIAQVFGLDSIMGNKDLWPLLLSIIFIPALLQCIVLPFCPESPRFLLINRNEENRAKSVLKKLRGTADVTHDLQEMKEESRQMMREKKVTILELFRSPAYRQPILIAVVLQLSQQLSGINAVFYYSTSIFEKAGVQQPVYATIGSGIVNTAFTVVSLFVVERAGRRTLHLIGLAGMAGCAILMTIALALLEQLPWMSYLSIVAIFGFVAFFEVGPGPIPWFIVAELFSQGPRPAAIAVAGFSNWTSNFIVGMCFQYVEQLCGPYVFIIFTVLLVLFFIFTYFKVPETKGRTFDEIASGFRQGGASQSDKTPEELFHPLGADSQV
Briefly: Inhibition of transport activity of human GLUT1 expressed in hexose transporter deficient VW4000fgy1 yeast cells assessed as reduction in transporter-mediated [14C]-hexose uptake into cells at 100 uM measured after 10 mins by scintillation counting method relative to control. The class given is cell-based. An outline of the steps: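 The hxt0 yeast strain expressing one human GLUT was grown at 30 °C and resuspended in PBS pH 7.4 at OD600 ~10. Uptake was started with 14C-glucose at 5 mM final (GLUT1, GLUT4) or 14C-fructose at 10 mM final (GLUT5). It was quenched after 10 min with ice-cold 0.1 M KPi/0.1 M LiCl pH 5.5, filtered and counted by scintillation. Compound at 100 μM with 1% DMSO; DMSO control and phloretin 200 μM (GLUT1/4) or MSNBA 100 μM (GLUT5) as references. Triplicates.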

Series [6] concerns the target T3, Solute carrier family 2, facilitated glucose transporter member 1 (Homo sapiens, UniProt P11166).
T3 sequence (P11166 whole entry): T2 sequence (whole entry)
Briefly: Inhibition of transport activity of human GLUT1 expressed in hexose transporter deficient VW4000fgy1 yeast cells assessed as reduction in transporter-mediated [14C]-hexose uptake into cells measured after 10 mins by scintillation counting method. In kind it is cell-based. The method in brief: as §1

Series [7] in a line: Cytotoxicity against human WBC assessed as cell viability at higher concentration measured after 48 hrs by MTT assay relative to control. In kind it is tissue-based. Background: Tetrazolium dyes change colour on reduction, which living cells bring about.
The nature of series [8]: Toxicity in SCID mouse xenografted with human CCRF-CEM cells assessed as body weight loss at 50 mg/kg, ip administered daily for 5 days with 2 days interval for 18 days. The class given is organism-based. The following applies: in vivo, 432 h, time 18 day. Background: A xenograft is tissue or cells of one species grown in another, often human tumour cells in immunodeficient mice.

The target in series [9] is T2, Solute carrier family 2, facilitated glucose transporter member 1 (Homo sapiens). Briefly: Inhibition of GLUT1 in human CCRF-CEM cells assessed as decrease in mTOR phosphorylation at 10 uM measured after 6 hrs by Western blot analysis. In kind it is cell-based. The method in brief:
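CEM cells were treated with 10 µM for 6 h. Untreated cells were the negative control and staurosporine the positive control. Cells were washed with cold PBS, lysed in Laemmli buffer with protease inhibitors, sonicated and quantified. Blots were blocked 45 min in PBS-Tween-5% milk, with primary antibody 3 h and secondary 1 h at room temperature.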

Series [10] can be described thus: Selectivity index, ratio of IC50 for human WBC to CC50 for human CCRF-CEM cells. The method in brief:
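Donor blood was layered on HiSep and centrifuged at 400×g for 30 min; mononuclear cells were washed and RBC-lysed to give WBCs. WBCs were seeded overnight at 37 °C, 5% CO2, then exposed to 2.5–100 µM for 48 h. MTT was added for 4 h at 37 °C, formazan was dissolved in DMSO and A570 read. The CEM CC50 came from a 48 h Hoechst/PI imaging assay.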

Histone deacetylase 4 (Homo sapiens), sequence (P56524 whole entry): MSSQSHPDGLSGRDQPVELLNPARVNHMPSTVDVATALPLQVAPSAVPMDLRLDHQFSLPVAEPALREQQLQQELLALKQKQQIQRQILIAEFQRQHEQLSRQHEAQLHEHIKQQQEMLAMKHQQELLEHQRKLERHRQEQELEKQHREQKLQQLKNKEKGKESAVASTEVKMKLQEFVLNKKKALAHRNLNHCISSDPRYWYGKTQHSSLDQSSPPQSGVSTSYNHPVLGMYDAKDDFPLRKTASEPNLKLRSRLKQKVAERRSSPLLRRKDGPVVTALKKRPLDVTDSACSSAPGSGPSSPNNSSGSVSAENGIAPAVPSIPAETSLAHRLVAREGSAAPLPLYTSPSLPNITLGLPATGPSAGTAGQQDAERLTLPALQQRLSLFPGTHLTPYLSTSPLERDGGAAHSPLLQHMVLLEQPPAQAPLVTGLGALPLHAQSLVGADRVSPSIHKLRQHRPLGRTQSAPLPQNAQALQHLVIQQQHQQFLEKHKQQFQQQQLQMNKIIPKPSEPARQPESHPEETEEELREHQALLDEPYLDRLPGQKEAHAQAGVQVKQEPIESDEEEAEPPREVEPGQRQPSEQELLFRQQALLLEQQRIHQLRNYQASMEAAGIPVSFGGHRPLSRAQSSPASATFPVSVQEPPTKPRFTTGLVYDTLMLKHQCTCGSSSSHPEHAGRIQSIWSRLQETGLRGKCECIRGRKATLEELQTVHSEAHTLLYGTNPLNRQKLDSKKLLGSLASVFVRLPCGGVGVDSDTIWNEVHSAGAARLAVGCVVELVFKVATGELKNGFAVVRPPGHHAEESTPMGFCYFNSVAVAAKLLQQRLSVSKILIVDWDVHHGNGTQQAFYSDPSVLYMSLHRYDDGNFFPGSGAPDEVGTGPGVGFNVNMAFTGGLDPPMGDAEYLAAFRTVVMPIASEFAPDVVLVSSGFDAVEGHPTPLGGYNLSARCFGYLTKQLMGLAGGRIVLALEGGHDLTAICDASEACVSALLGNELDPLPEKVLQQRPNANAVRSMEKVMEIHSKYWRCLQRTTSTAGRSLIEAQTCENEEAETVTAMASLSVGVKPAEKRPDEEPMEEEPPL

With `O=C(CN1C(=O)S/C(=C/c2ccco2)C1=O)Nc1ccc(Cl)c(Cl)c1`, the Activity in series [1] was more than 50%; in the series on HS27 [4], 27.32%. In addition, the results for the IC50 in series [2] and in series [6] were 152 µM and 14.7 µM, respectively. For the same compound, the CC50 with HS27 [3] was more than 100 µM. Further, the inhibition in series [5] was more than 50%.
In the case of `O=C(CN1C(=O)S/C(=C/c2ccco2)C1=O)Nc1nc2ccccc2s1`, the values for the Activity in series [7], in [1] and in [8] were more than 62%, more than 50% and “Non-Toxic”, respectively. The results for the IC50 in series [2] and in series [6] were 6.8 µM and 11.4 µM, respectively. Also, the CC50 in the series with HS27 [3] is 44 µM. In addition, the inhibition result in series [9] was “Active”. Moreover, the “Ratio IC50” value in series [10] amounted to 107. Also, the inhibition in series [5] was 100%.
